# Measurements taken from ChEMBL document CHEMBL5260797, “N-(1-Benzyl-3,5-dimethyl-1H-pyrazol-4-yl)benzamides: Antiproliferative Activity and Effects on mTORC1 and Autophagy” (ACS Med Chem Lett, 2017).
# Calls of active or inactive are those of the source. The calls are words filed in the database; no cut-off is given here.
# Experiments:
# [1] = tested on: MIA PaCa-2; test: Antiproliferative activity against human MIA PaCa-2 cells assessed as cell viability measured after 72 hrs by MTT assay; assay type: functional, cell-based; settings: MIA PaCa-2, 72 h
# In short: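 MIA PaCa-2 pancreatic cancer cells; EC50 values determined in triplicate.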
# [2] = Cytotoxicity against human ARPE-19 cells assessed as cell viability measured after 72 hrs by MTT assay; assay type: toxicity, cell-based
# [3] = tested on: ARPE-19; test: Induction of autophagy in human ARPE-19 cells assessed as LC3 accumulation at 25 to 50 uM measured after 4 hrs under refeed condition by immunofluorescence analysis; assay type: functional, cell-based; settings: dose 25-50 µM
# [4] = tested on: ARPE-19; test: Induction of autophagy in human ARPE-19 cells assessed as LC3 enlarged structures at 25 uM pretreated for 30 mins with cells followed by incubation for 4 hrs under starvation condition by immunofluorescence analysis; assay type: functional, cell-based; settings: time 4.5 hrs
# In short: (§1)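 ARPE-19 cells starved 4 h in EBSS with 25 μM compound or DMSO. LC3-labeled structures imaged by immunofluorescence, with CD63 as late endosomal/lysosomal marker.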
# [5] = tested on: ARPE-19; test: Induction of autophagy in human ARPE-19 cells assessed as fold increase in LC3 turnover at 25 uM measured after 4 hrs by Western blot analysis; assay type: functional
# In short: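 ARPE-19 human retinal pigment epithelial cells exposed 4 h to compound or DMSO in complete medium without starvation. LC3 conversion read by Western blot as LC3-II/actin ratio and expressed as fold increase over DMSO control, n = 3.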
# [6] = target: T1, mTORC1 (Homo sapiens) (UniProt P42345+Q8N122+Q9BVC4); test: Inhibition of mTORC1 reactivation in human ARPE-19 cells at 25 to 50 uM preincubated for 4 hrs under starvation/refeed condition measured after 1 hr in complete medium by Western blot analysis; assay type: cell-based; settings: dose 25-50 µM, time 5.0 hrs
# T1 sequence (Q8N122 whole entry, looked up, other chains not shown): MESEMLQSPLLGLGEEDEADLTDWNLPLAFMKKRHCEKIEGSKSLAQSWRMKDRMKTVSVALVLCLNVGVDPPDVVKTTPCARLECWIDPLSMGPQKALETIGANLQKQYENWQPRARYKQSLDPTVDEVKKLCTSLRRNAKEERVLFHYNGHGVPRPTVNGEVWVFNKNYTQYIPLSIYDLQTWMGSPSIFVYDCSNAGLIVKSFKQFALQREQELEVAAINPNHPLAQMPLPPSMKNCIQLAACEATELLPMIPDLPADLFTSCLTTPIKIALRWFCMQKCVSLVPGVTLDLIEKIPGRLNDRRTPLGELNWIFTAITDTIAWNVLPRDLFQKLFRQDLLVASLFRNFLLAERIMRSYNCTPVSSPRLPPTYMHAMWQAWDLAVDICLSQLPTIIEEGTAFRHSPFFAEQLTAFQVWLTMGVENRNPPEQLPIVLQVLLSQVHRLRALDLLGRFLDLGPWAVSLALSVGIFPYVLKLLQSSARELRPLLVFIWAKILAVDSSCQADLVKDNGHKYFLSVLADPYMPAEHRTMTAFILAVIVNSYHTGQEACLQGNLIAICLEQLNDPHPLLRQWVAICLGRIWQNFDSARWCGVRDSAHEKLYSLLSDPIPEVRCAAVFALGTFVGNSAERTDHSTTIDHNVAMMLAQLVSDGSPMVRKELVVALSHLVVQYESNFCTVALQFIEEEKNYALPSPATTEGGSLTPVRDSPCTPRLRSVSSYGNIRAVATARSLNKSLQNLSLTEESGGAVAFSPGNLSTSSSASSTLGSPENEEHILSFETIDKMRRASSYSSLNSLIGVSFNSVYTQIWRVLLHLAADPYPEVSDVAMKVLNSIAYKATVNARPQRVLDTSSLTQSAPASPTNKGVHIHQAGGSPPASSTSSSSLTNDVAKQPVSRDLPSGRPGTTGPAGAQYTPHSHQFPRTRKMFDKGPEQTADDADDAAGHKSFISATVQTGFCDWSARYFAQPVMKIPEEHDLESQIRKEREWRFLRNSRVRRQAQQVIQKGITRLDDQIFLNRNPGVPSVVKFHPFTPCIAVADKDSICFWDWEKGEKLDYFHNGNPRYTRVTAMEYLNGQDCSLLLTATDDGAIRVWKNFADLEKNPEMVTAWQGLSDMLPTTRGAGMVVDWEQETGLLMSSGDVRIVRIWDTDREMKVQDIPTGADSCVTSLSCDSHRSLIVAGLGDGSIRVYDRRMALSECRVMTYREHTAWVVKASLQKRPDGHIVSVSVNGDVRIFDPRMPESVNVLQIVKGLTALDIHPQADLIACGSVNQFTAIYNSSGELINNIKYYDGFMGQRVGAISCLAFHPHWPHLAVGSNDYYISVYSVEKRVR
# T1 sequence (Q9BVC4 whole entry, looked up, other chains not shown): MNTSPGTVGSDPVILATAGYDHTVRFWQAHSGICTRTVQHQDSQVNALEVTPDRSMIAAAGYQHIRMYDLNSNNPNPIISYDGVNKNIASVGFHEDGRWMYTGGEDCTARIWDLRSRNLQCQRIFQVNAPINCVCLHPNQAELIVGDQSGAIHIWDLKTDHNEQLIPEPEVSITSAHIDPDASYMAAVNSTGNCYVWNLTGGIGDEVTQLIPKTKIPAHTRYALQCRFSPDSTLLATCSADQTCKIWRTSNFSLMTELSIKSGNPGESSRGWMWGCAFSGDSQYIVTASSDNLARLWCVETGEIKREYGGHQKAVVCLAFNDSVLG
# [7] = tested on: ARPE-19; test: Inhibition of autophagy in human ARPE-19 cells assessed as fold decrease in LC3 turnover at 10 uM pretreated for 30 mins with cells followed by incubation for 4 hrs under starvation condition by Western blot analysis; settings: time 4.5 hrs
# [8] = target: T1, mTORC1 (Homo sapiens); test: Inhibition of mTORC1 in human ARPE19 cells at 10 to 50 uM measured after 4 hrs by Western blot analysis related to control; assay type: cell-based; settings: ARPE-19, dose 10-50 µM
# In short: (§2)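 ARPE-19 cells treated 4 h without starvation with increasing concentrations or DMSO. Basal mTORC1 activity measured by Western blot as phosphorylated P70/total P70, with DMSO set to 100%.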
# [9] = target: T1, mTORC1 (Homo sapiens); test: Inhibition of mTORC1 in human ARPE19 cells measured after 4 hrs by Western blot analysis; assay type: cell-based; settings: ARPE-19, dose 10-50 µM; in short: as §2
# [10] = tested on: ARPE-19; test: Reduction in autophagic flux in human ARPE-19 cells at 25 uM incubated for 4 hrs in complete medium in presence of bafilomycin; assay type: functional, cell-based
# In short: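 ARPE-19 cells in full medium with 100 nM bafilomycin plus compound or DMSO. Autophagic flux read as LC3-II by Western blot.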
# [11] = Metabolic stability in human plasma assessed as parent compound remaining measured after 6 hrs by LC-MS/MS analysis; assay type: ADME, cell-free; settings: read-out: Stability
# [12] = tested on: ARPE-19; test: Induction of autophagy in human ARPE-19 cells assessed as appearance of LC3 non-uniformed shapes at 25 uM pretreated for 30 mins with cells followed by incubation for 4 hrs under starvation condition by immunofluorescence analysis; assay type: functional, cell-based; settings: time 4.5 hrs; in short: as §1
# [13] = tested on: ARPE-19; test: Induction of autophagy in human ARPE-19 cells assessed as decrease in LC3-2/actin ratio at 10 uM pretreated for 30 mins with cells followed by incubation for 4 hrs under starvation condition in presence of bafilomycin by Western blot analysis; assay type: functional, cell-based; settings: time 4.5 hrs
# In short: (§3)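 ARPE-19 cells pretreated 30 min at 10 μM (or DMSO). Then 4 h with compound in EBSS starvation medium, or in EBSS with 100 nM bafilomycin. LC3-II/actin quantified by Western blot as fold of DMSO control, n = 3.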
# [14] = tested on: ARPE-19; test: Induction of autophagy in human ARPE-19 cells assessed as increase in LC3-2 conversion at 10 uM measured after 4 hrs by Western blot analysis; assay type: functional, cell-based
# In short: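 ARPE-19 cells treated 4 h in complete medium without starvation with increasing concentrations (10, 25, 50 μM) or DMSO. LC3 detected by Western blot; LC3-II/actin ratio expressed as fold increase over DMSO control, n = 3.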
# [15] = Metabolic stability in mouse plasma assessed as parent compound remaining measured after 24 hrs by LC-MS/MS analysis; assay type: ADME, cell-free; settings: read-out: Stability
# [16] = tested on: ARPE-19; test: Induction of autophagy in human ARPE-19 cells assessed as LC3 level at 25 uM measured after 4 hrs under starvation/refeed condition by immunofluorescence analysis; assay type: functional, cell-based
# In short: (§4)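 ARPE-19 cells starved 4 h in EBSS, then refed 1 h in complete medium containing 25 μM compound or DMSO. LC3 punctae imaged by immunofluorescence, with CD63 co-stain.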
# [17] = tested on: ARPE-19; test: Induction of autophagy in human ARPE-19 cells assessed as appearance of abnormal punctae at 25 uM measured after 1 hr under starvation/refeed condition by immunofluorescence analysis; assay type: functional, cell-based; in short: as §4
# [18] = tested on: ARPE-19; test: Induction of autophagy in human ARPE-19 cells assessed as increase in LC3-labeled punctae at 25 uM measured after 4 hrs by immunofluorescence analysis relative to control; assay type: functional, cell-based
# In short: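 ARPE-19 cells treated 4 h at 25 μM in complete medium without starvation, or with DMSO. LC3 punctae detected by immunofluorescence, with CD63 as late endosomal/lysosomal marker.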
# [19] = target: T1, mTORC1 (Homo sapiens); test: Inhibition of mTORC1 in human ARPE19 cells assessed as decrease in P70/total P70 phosphorylation level at 10 uM measured after 4 hrs by Western blot analysis; assay type: cell-based; settings: ARPE-19; in short: as §2
# [20] = Metabolic stability in mouse plasma assessed as parent compound remaining measured after 6 hrs by LC-MS/MS analysis; assay type: ADME, cell-free; settings: read-out: Stability
# [21] = Thermodynamic aqueous solubility of the compound at pH 7.4 measured after 48 hrs by UV-spectrometry method; assay type: physicochemical; settings: read-out: Therm_solubility
# [22] = Metabolic stability in mouse liver microsomes assessed as half life at 1 uM by LC-MS/MS analysis; assay type: ADME, Microsome
# [23] = target: T1, mTORC1 (Homo sapiens); test: Inhibition of mTORC1 reactivation in human ARPE-19 cells assessed as reduction of 4E-BP1 phosphorylation at 10 uM preincubated for 4 hrs under starvation/refeed condition measured after 1 hr in complete medium by Western blot analysis; assay type: cell-based; settings: time 5.0 hrs
# In short: (§5)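 ARPE-19 cells starved 4 h in EBSS, then refed 1 h in complete medium with 10 μM compound or DMSO. mTORC1 reactivation read by Western blot as phosphorylation of P70 and 4EBP1.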
# [24] = Metabolic stability in human plasma assessed as parent compound remaining measured after 24 hrs by LC-MS/MS analysis; assay type: ADME, cell-free; settings: read-out: Stability
# [25] = tested on: ARPE-19; test: Induction of autophagy in human ARPE-19 cells assessed as decrease in LC3-2/actin ratio at 10 uM pretreated for 30 mins with cells followed by incubation for 4 hrs under starvation condition by Western blot analysis; assay type: functional, cell-based; settings: time 4.5 hrs; in short: as §3
# [26] = target: T1, mTORC1 (Homo sapiens); test: Inhibition of mTORC1 reactivation in human ARPE-19 cells assessed as reduction of P70 phosphorylation at 10 uM preincubated for 4 hrs under starvation/refeed condition measured after 1 hr in complete medium by Western blot analysis; assay type: cell-based; settings: time 5.0 hrs; in short: as §5
structure (smiles),measurement,setting,value
Cc1nn(Cc2cccc(C(=O)N(C)C)c2)c(C)c1NC(=O)c1ccc(COc2ccccc2)cc1,EC50,[1],6.4 µM
CNC(=O)c1cccc(Cn2nc(C)c(NC(=O)c3ccc(COc4ccccc4OC)cc3)c2C)c1,EC50,[1],8.5 µM
Cc1nn(Cc2ccccc2)c(C)c1NC(=O)c1ccc(COc2ccccc2)cc1,EC50,[1],10 µM
CCN(CC)CCCC(C)Nc1ccnc2cc(Cl)ccc12 (configuration not stated) [CHLOROQUINE],EC50,[1],14 µM
CNC(=O)c1cccc(Cn2nc(C)c(NC(=O)c3ccc(COc4ccc(C)cc4)cc3)c2C)c1,EC50,[1],2.6 µM
CNC(=O)c1cccc(Cn2nc(C)c(NC(=O)c3ccc(COC4CCCCC4)cc3)c2C)c1,EC50,[1],14 µM
Nc1ccn([C@@H]2O[C@H](CO)[C@@H](O)C2(F)F)c(=O)n1 [GEMCITABINE],EC50,[1],0.0015 µM
C#Cc1cccc(Nc2ncnc3cc(OCCOC)c(OCCOC)cc23)c1 [ERLOTINIB],EC50,[1],27 µM
Fc1ccc(CNc2ncnc3ccc(F)cc23)cc1,EC50,[1],20 µM
Cc1nn(Cc2cccc(C(N)=O)c2)c(C)c1NC(=O)c1ccc(COc2ccccc2)cc1,EC50,[1],9.2 µM
CNC(=O)c1cccc(Cn2nc(C)c(NC(=O)c3ccc(COc4cccc(C(F)(F)F)c4)cc3)c2C)c1,EC50,[1],2.3 µM
CNC(=O)c1cccc(Cn2nc(C)c(NC(=O)c3ccc(COc4ccccc4C)cc3)c2C)c1,EC50,[1],2.1 µM
CNC(=O)c1cccc(Cn2nc(C)c(NC(=O)c3ccc(COc4ccccc4)cc3)c2C)c1,EC50,[1],6.2 µM
Cc1nn(Cc2cccc(C(=O)Nc3ccccc3)c2)c(C)c1NC(=O)c1ccc(COc2ccccc2)cc1,EC50,[1],6.4 µM
CNC(=O)c1cccc(Cn2nc(C)c(NC(=O)c3ccc(COc4ccc(OC)cc4)cc3)c2C)c1,EC50,[1],8 µM
CNC(=O)c1cccc(Cn2nc(C)c(NC(=O)c3ccc(COc4ccccc4C(F)(F)F)cc3)c2C)c1,EC50,[1],10 µM
CNC(=O)c1cccc(Cn2nc(C)c(NC(=O)c3ccc(COc4cccc(C)c4)cc3)c2C)c1,EC50,[1],6.2 µM
Cc1nn(Cc2ccccc2C(N)=O)c(C)c1NC(=O)c1ccc(COc2ccccc2)cc1,EC50,[1],42 µM
Cn1cnc(N)c2ncnc1-2 [3-METHYLADENINE],EC50,[1],> 100 µM
CNC(=O)c1cccc(Cn2nc(C)c(NC(=O)c3ccc(COc4ccc(C(F)(F)F)cc4)cc3)c2C)c1,EC50 at 72 h,[2],47.9 µM
same,Activity,[3],Active
same,Activity,[4],Active
same,fold change (FC),[5],2.7
same,inhibition,[6],Active
same,fold change (FC),[7],1.2
same,inhibition,[8],46%
same,inhibition,[9],Dose-Dependent Effect
same,Activity,[10],inactive
same,remaining at 6 h,[11],99%
same,Activity,[12],Active
same,Activity,[13],inactive
same,Activity,[14],Active
same,remaining at 24 h,[15],77%
same,Activity,[16],Active
same,Activity,[17],Active
same,Activity,[18],Active
same,inhibition,[19],Active
same,remaining at 6 h,[20],91%
same,solubility thermodynamic at 48 h,[21],67.3 µM
same,half-life at 1 µM,[22],1 h
same,Activity,[23],inactive
same,EC50,[1],0.8 µM
same,remaining at 24 h,[24],100%
same,Activity,[25],Active
same,Activity,[26],inactive
CCNC(=O)c1cccc(Cn2nc(C)c(NC(=O)c3ccc(COc4ccccc4)cc3)c2C)c1,EC50,[1],11 µM
Cc1nn(Cc2ccc(C(N)=O)cc2)c(C)c1NC(=O)c1ccc(COc2ccccc2)cc1,EC50,[1],> 100 µM
CNC(=O)c1cccc(Cn2nc(C)c(NC(=O)c3ccc(COc4ccc(Cl)cc4)cc3)c2C)c1,EC50,[1],4.2 µM
CNC(=O)c1cccc(Cn2nc(C)c(NC(=O)c3ccc(COc4cccc(Cl)c4)cc3)c2C)c1,EC50,[1],5.9 µM
CNC(=O)c1cccc(Cn2nc(C)c(NC(=O)c3ccc(COc4cccc(OC)c4)cc3)c2C)c1,EC50,[1],6.2 µM
CNC(=O)c1cccc(Cn2nc(C)c(NC(=O)c3ccc(COc4ccccc4Cl)cc3)c2C)c1,EC50,[1],6.3 µM
Cc1nn(Cc2cccc(C(=O)NC(C)C)c2)c(C)c1NC(=O)c1ccc(COc2ccccc2)cc1,EC50,[1],8.9 µM
